Screening results as filed in PubChem.
Rows were chosen to be rich in hits. Some 3.7% of all compounds tested hit in one or more screens of this group.
Arbovirus anti: antivirals against arbovirus infection; arbovirus infection cell-based antiviral screen; inhibition, % at 10 µM; 0.37% of 200,000 active; AID 1251; in the data active = inhibition above about 30%
MDM2 E3 inh: Mdm2 E3 ligase (human) inhibition; 0.11% of 210,000 active; cell-based MDM2 ubiquitination luciferase reporter, 2 h; 0 = plate control, 100 = twice control, blank-subtracted; signal enhancement, % at 5 µM; Q00987;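 active = signal enhancement of 30% or more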;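 also: luminescence tracks abundance of the self-degrading MDM2-luciferase fusion protein; higher signal means inhibition of MDM2 E3 ligase activity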
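Assay system: mammalian cells stably expressing self-ubiquitinating, self-degrading MDM2 E3–luciferase fusion. Quantity: 2000 cells in each well. Medium: DMEM culture medium. Compound dosing: single-point 5 µM. Timing: cell settling 4 h, compound treatment 2 h, both 37 °C. Technique: luciferase luminescence. Read-out basis: percent signal gain over controls, blank-subtracted. Benchmarks: plate controls and plate blanks.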
KCC2 mod: modulators of human KCC2 chloride dependent transport; Q9H2X9; KCC2 cells, thallium flux FluoZin-2 fluorescence; B-score of Tl+ flux slope (higher = more flux/activation; lower = inhibition) at 10 µM; 2.2% of 190,000 active;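 active = thallium flux slope and its plate-corrected score both differing from the plate sample mean at a set confidence after two filtering rounds, in either direction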;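 also: slope of fluorescence scaled to starting intensity during 10 to 20 s after thallium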
ROMK primary: modulates human ROMK potassium channel activity | B-score at 10 µM | 2% of 130,000 active | P48048 | Tet-inducible ROMK, thallium flux fluorescence; actives lie on both sides;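 active = signal ratio slope over the read window, or its plate-corrected B-score, at least 3 SD from the plate mean, either direction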;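 also: B-score of the F/F0 ratio slope over 7 to 12 s after thallium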
Calpain2 inh: blocks pig calpain II enzyme activity. 0.37% of 220,000 active. purified calpain II, fluorogenic peptide substrate, 30 min. inhibition, % at 16 µM;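 active = inhibition above about 50%, limit read from the data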
PKD1 inh: inhibitors of human PKD1 kinase | Q15139 | PKD1 kinase fluorescence polarization assay | inhibition, % (concentration not given with the values) | 0.056% of 200,000 active | AID 797; in the data active = inhibition above about 50%
ROMK hit retest: confirmation of human ROMK potassium channel modulators; shares compounds with ROMK primary; ROMK thallium flux, fluorescence ratio; stronger effect = lower value; normalized thallium flux (F/F0 slope) at 10 µM; 54% of 3,000 active;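 active = Flux at 10 µM at least 3 SD below or above vehicle control mean in one or both replicates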
Each line names hits and unclear results; the compound was inactive in the other large screens (follow-up assays come after a bar, where shown).

Cc1cc(C(=O)C[N+]23CCN(CC2)CC3)c(C)n1-c1ccc(Br)cc1	none
C[C@@H]1O[C@@H](O[C@H]2C[C@@H](O)[C@]3(CO)[C@H]4[C@H](O)C[C@]5(C)[C@@H](C6COC(=O)C6)CC[C@]5(O)[C@@H]4CC[C@]3(O)C2)[C@H](O)[C@H](O)[C@H]1O (some centres not stated)	none (no result: MDM2 E3 inh, ROMK primary) | ROMK hit retest 0.064
CCOC(=O)C1=C(N)OC2=C(C(=O)CCC2)C12C(=O)N1c3c(ccc(C)c32)C(C)=CC1(C)C (configuration not stated)	ROMK primary -5.89 | ROMK hit retest 0.0587
CCOC(=O)C1=C(N)OC2=C(C(=O)CCC2)C12C(=O)Nc1ccccc12 (configuration not stated)	none (no result: ROMK primary)
CC1CC(OC(=O)c2ccccc2)(c2ccccc2)C(C)CN1C (configuration not stated)	none (no result: Arbovirus anti, ROMK primary, PKD1 inh) | ROMK hit retest inactive
O=C(c1cc(C(=O)NCc2ccccc2)c(=O)n(Cc2ccccc2)c1)c1cc(Br)ccc1O	none
NP(=O)(OCC(F)(F)F)Oc1cccc2ccccc12 (configuration not stated)	none
NP(=O)(Oc1ccccc1Cl)Oc1ccccc1Cl	ROMK primary -3.06 | ROMK hit retest 0.0642
CCOc1cccc(OCC)c2c(C)[n+](CC3CCCO3)c(C)c1-2 (configuration not stated)	none
CCCN1CC(C)C(OC(C)=O)(c2ccccc2)CC1C (configuration not stated)	none (no result: KCC2 mod, ROMK primary)
